{"source": "ChEMBL document CHEMBL1275442", "about": "“Pharmacokinetics and tissue distribution of anidulafungin in rats” (Antimicrob Agents Chemother, 2008)", "format_in_all_cases": "ADME, organism-based", "key": {"[1]": {"experiment": "Tmax in F344 rat lung at 5 mg/kg, iv administered as single bolus dose by HPLC method", "set-up": "dose 5 mg/kg, route intravenous", "outline": "(§1)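 F344 males, 10 to 11 weeks old and 223.6 to 243.8 g, got a single 5 mg/kg iv dose of [14C]anidulafungin over about 5 min. Plasma and tissues were collected predose and at 0.083 to 72 h, n = 3 per time point. Parent drug was quantified by HPLC-UV, with LLOQ/ULOQ of 20/5,120 ng/ml in plasma and 220/56,320 ng/g in tissue. Noncompartmental parameters came from a composite mean concentration-time profile.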"}, "[2]": {"system": "Blood", "experiment": "AUC (0 to 24 hrs) in F344 rat blood assessed as total compound-derived radioactivity per gram of tissue at 5 mg/kg, iv administered as single bolus dose […]", "set-up": "time < 24 hr, dose 5 mg/kg, route intravenous", "conditions": "in vivo", "outline": "(§2)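 Same F344 study: single 5 mg/kg IV [¹⁴C]anidulafungin given over about 5 min. Total drug-derived radioactivity (parent plus metabolites) counted by liquid scintillation, in […]. Noncompartmental analysis of the composite mean profile.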"}, "[3]": {"experiment": "Cmax in F344 rat lung at 5 mg/kg, iv administered as single bolus dose after 5 min by HPLC method", "set-up": "dose 5 mg/kg, route intravenous", "outline": "(§3)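 Male F344 rats, 10–11 weeks, 223.6–243.8 g, given one IV dose of [¹⁴C]anidulafungin, 5 mg/kg, over about 5 min. Tissues and blood sampled at 0.083–72 h (n = 3 rats per time). Parent drug measured by HPLC; LLOQ/ULOQ were 20/5,120 ng/ml for plasma and 220/56,320 ng/g for tissue. Noncompartmental parameters taken from the composite mean profile.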"}, "[4]": {"experiment": "Cmax in F344 rat liver at 5 mg/kg, iv administered as single bolus dose after 5 min by HPLC method", "set-up": "dose 5 mg/kg, route intravenous", "outline": "as §3"}, "[5]": {"system": "Cerebrospinal fluid", "experiment": "Tmax in F344 rat cerebrospinal fluid assessed as total compound-derived radioactivity at 5 mg/kg, iv administered as single bolus dose […]", "set-up": "dose 5 mg/kg, route intravenous", "conditions": "in vivo", "outline": "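Male F344 rats, 10 to 11 weeks old and 223.6 to 243.8 g, got one iv dose of [14C]anidulafungin at 5 mg/kg over about 5 min. Blood, CSF, kidney, liver, lung, quadriceps, spleen and skin were sampled predose and at 0.083 to 72 h, 3 rats per time. Total radioactivity (parent plus metabolites) was measured by liquid scintillation counting. Parameters were noncompartmental, from a composite mean profile.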"}, "[6]": {"system": "Kidney", "experiment": "Drug level in Long Evans rat kidney assessed as low disposition of radioactivity per gram of tissue at 5 mg/kg, iv administered as single bolus dose measured 24 hrs postdose by autoradiography", "set-up": "dose 5 mg/kg, route intravenous", "conditions": "in vivo", "outline": "(§4)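 Male pigmented Long Evans (HsdBlu:LE) rats, 7.5 weeks old, 202 to 217 g, single iv [¹⁴C]anidulafungin; one rat per sampling time. Euthanized by isoflurane and cardiac-puncture exsanguination. Sagittal whole-body sections quantified by phosphorimaging autoradiography, single samples corrected for section thickness across multiple sections per tissue. Concentrations (μg eq/g drug-derived radioactivity) interpolated from least-squares standard curves per scan.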"}, "[7]": {"system": "Cerebrum", "experiment": "Drug level in Long Evans rat cerebrum assessed as radioactivity per gram of tissue at 5 mg/kg, iv administered as single bolus dose measured 24 hrs postdose by autoradiography", "set-up": "dose 5 mg/kg, route intravenous", "conditions": "in vivo", "outline": "as §4"}, "[8]": {"system": "Cerebrospinal fluid", "experiment": "Drug level in Long Evans rat cerebrospinal fluid assessed as radioactivity per gram of tissue at 5 mg/kg, iv administered as single bolus dose measured 6 hrs postdose by autoradiography", "set-up": "dose 5 mg/kg, route intravenous", "conditions": "in vivo", "outline": "as §4"}, "[9]": {"system": "Blood", "experiment": "Drug level in Long Evans rat blood assessed as radioactivity per gram of tissue at 5 mg/kg, iv administered as single bolus dose measured 72 hrs postdose by autoradiography", "set-up": "dose 5 mg/kg, route intravenous", "conditions": "in vivo", "outline": "as §4"}, "[10]": {"experiment": "Drug level in Long Evans rat eye assessed as radioactivity per gram of tissue at 5 mg/kg, iv administered as single bolus dose measured 12 hrs postdose by autoradiography", "set-up": "dose 5 mg/kg, route intravenous", "conditions": "in vivo", "outline": "as §4"}, "[11]": {"experiment": "Drug level in Long Evans rat eye assessed as radioactivity per gram of tissue at 5 mg/kg, iv administered as single bolus dose measured 24 hrs postdose by autoradiography", "set-up": "dose 5 mg/kg, route intravenous", "conditions": "in vivo", "outline": "as §4"}, "[12]": {"system": "Muscle tissue", "experiment": "Drug level in Long Evans rat muscle assessed as radioactivity per gram of tissue at 5 mg/kg, iv administered as single bolus dose measured 12 hrs postdose by autoradiography", "set-up": "dose 5 mg/kg, route intravenous", "conditions": "in vivo", "outline": "as §4"}, "[13]": {"system": "Spleen", "experiment": "AUC (0 to 24 hrs) in F344 rat spleen assessed as total compound-derived radioactivity per gram of tissue at 5 mg/kg, iv administered as single bolus dose […]", "set-up": "time < 24 hr, dose 5 mg/kg, route intravenous", "conditions": "in vivo", "outline": "as §2"}, "[14]": {"experiment": "Tmax in F344 rat plasma at 5 mg/kg, iv administered as single bolus dose by HPLC method", "set-up": "dose 5 mg/kg, route intravenous", "outline": "as §1"}, "[15]": {"system": "Zone of skin", "experiment": "Drug level in Long Evans rat skin assessed as radioactivity per gram of tissue at 5 mg/kg, iv administered as single bolus dose measured 0.5 hrs postdose by autoradiography", "set-up": "dose 5 mg/kg, route intravenous", "conditions": "in vivo", "outline": "(§5)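 Male pigmented Long Evans (HsdBlu:LE) rats, 7.5 weeks old and 202 to 217 g, got a single iv dose of [14C]anidulafungin at 5 mg/kg. One rat per time point (0.5, 6, 12, 24, 72, 168 h) was euthanised by isoflurane and cardiac-puncture exsanguination. Sagittal whole-body sections were quantified by phosphorimaging. Samples were thickness-corrected, and concentrations (μg eq/g) were interpolated from least-squares standard curves.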"}, "[16]": {"system": "Cerebrospinal fluid", "experiment": "Drug level in Long Evans rat cerebrospinal fluid assessed as radioactivity per gram of tissue at 5 mg/kg, iv administered as single bolus dose measured 168 hrs postdose by autoradiography", "set-up": "dose 5 mg/kg, route intravenous", "conditions": "in vivo", "outline": "as §4"}, "[17]": {"system": "Liver", "experiment": "Drug level in Long Evans rat liver assessed as high disposition of radioactivity per gram of tissue at 5 mg/kg, iv administered as single bolus dose measured 24 hrs postdose by autoradiography", "set-up": "dose 5 mg/kg, route intravenous", "conditions": "in vivo", "outline": "as §4"}, "[18]": {"system": "Zone of skin", "experiment": "Drug level in Long Evans rat skin assessed as radioactivity per gram of tissue at 5 mg/kg, iv administered as single bolus dose measured 24 hrs postdose by autoradiography", "set-up": "dose 5 mg/kg, route intravenous", "conditions": "in vivo", "outline": "as §5"}, "[19]": {"system": "Liver", "experiment": "AUC (0 to infinity) in F344 rat liver at 5 mg/kg, iv administered as single bolus dose", "set-up": "time infinity, dose 5 mg/kg, route intravenous", "conditions": "in vivo", "outline": "as §3"}, "[20]": {"system": "Cerebrospinal fluid", "experiment": "Drug level in Long Evans rat cerebrospinal fluid assessed as radioactivity per gram of tissue at 5 mg/kg, iv administered as single bolus dose measured 72 hrs postdose by autoradiography", "set-up": "dose 5 mg/kg, route intravenous", "conditions": "in vivo", "outline": "as §4"}, "[21]": {"system": "Kidney", "experiment": "Cmax in F344 rat kidney assessed as total compound-derived radioactivity per gram of tissue at 5 mg/kg, iv administered as single bolus dose after 30 mins by HPLC method", "set-up": "dose 5 mg/kg, route intravenous", "conditions": "in vivo, 0.5 h", "outline": "as §2"}, "[22]": {"system": "Lung", "experiment": "AUC (0 to infinity) in F344 rat lung assessed as total compound-derived radioactivity per gram of tissue at 5 mg/kg, iv administered as single bolus dose […]", "set-up": "dose 5 mg/kg, route intravenous, time infinity", "conditions": "in vivo", "outline": "as §2"}, "[23]": {"system": "Muscle tissue", "experiment": "Drug level in Long Evans rat muscle assessed as radioactivity per gram of tissue at 5 mg/kg, iv administered as single bolus dose measured 72 hrs postdose by autoradiography", "set-up": "dose 5 mg/kg, route intravenous", "conditions": "in vivo", "outline": "as §5"}, "[24]": {"system": "Plasma", "experiment": "Cmax in F344 rat plasma assessed as total compound-derived radioactivity per gram of tissue at 5 mg/kg, iv administered as single bolus dose after 5 mins by HPLC method", "set-up": "dose 5 mg/kg, route intravenous", "conditions": "in vivo", "outline": "as §2"}, "[25]": {"system": "Lung", "experiment": "AUC (0 to 24 hrs) in F344 rat lung at 5 mg/kg, iv administered as single bolus dose", "set-up": "time < 24 hr, dose 5 mg/kg, route intravenous", "conditions": "in vivo", "outline": "as §3"}, "[26]": {"system": "Zone of skin", "experiment": "AUC (0 to infinity) in F344 rat skin assessed as total compound-derived radioactivity per gram of tissue at 5 mg/kg, iv administered as single bolus dose […]", "set-up": "time infinity, dose 5 mg/kg, route intravenous", "conditions": "in vivo", "outline": "as §2"}}}
{"smiles": "CCCCCOc1ccc(-c2ccc(-c3ccc([14C](=O)N[C@H]4C[C@@H](O)[C@@H](O)NC(=O)[C@@H]5[C@@H](O)[C@@H](C)CN5C(=O)[C@H]([C@@H](C)O)NC(=O)[C@H]([C@H](O)[C@@H](O)c5ccc(O)cc5)NC(=O)[C@@H]5C[C@@H](O)CN5C(=O)[C@H]([C@@H](C)O)NC4=O)cc3)cc2)cc1", "note": "[14C-ANIDULAFUNGIN]", "values": [{"measurement": "Tmax", "setting": "[1]", "result": 4.98, "unit": "min"}, {"measurement": "AUC", "setting": "[2]", "result": 203.14, "unit": "ugequiv.hr/g"}, {"measurement": "Cmax", "setting": "[3]", "result": 31100, "unit": "ng/g"}, {"measurement": "Cmax", "setting": "[4]", "result": 15900, "unit": "ng/g"}, {"measurement": "Tmax", "setting": "[5]", "result": 4.98, "unit": "min"}, {"measurement": "Drug uptake", "setting": "[6]", "result": 4.41, "unit": "ugequiv"}, {"measurement": "Drug uptake", "setting": "[7]", "result": 0.26, "unit": "ugequiv"}, {"measurement": "Drug uptake", "setting": "[8]", "result": 5.54, "unit": "ugequiv"}, {"measurement": "Drug uptake", "setting": "[9]", "result": 0.85, "unit": "ugequiv"}, {"measurement": "Drug uptake", "setting": "[10]", "result": 1.36, "unit": "ugequiv"}, {"measurement": "Drug uptake", "setting": "[11]", "result": 2.07, "unit": "ugequiv"}, {"measurement": "Drug uptake", "setting": "[12]", "result": 1.39, "unit": "ugequiv"}, {"measurement": "AUC", "setting": "[13]", "result": 822.61, "unit": "ugequiv.hr/g"}, {"measurement": "Tmax", "setting": "[14]", "result": 4.98, "unit": "min"}, {"measurement": "Drug uptake", "setting": "[15]", "result": 5.42, "unit": "ugequiv"}, {"measurement": "Drug uptake", "setting": "[16]", "result": 2.18, "unit": "ugequiv"}, {"measurement": "Drug uptake", "setting": "[17]", "result": 29.63, "unit": "ugequiv"}, {"measurement": "Drug uptake", "setting": "[18]", "result": 3.5, "unit": "ugequiv"}, {"measurement": "AUC", "setting": "[19]", "result": 767.22, "unit": "µg·h/g"}, {"measurement": "Drug uptake", "setting": "[20]", "result": 3.37, "unit": "ugequiv"}, {"measurement": "Cmax", "setting": "[21]", "result": 19.63, "unit": "ugequiv/g"}, {"measurement": "AUC", "setting": "[22]", "result": 1341.95, "unit": "ugequiv.hr/g"}, {"measurement": "Drug uptake", "setting": "[23]", "result": 0.43, "unit": "ugequiv"}, {"measurement": "Cmax", "setting": "[24]", "result": 7.57, "unit": "ugequiv/g"}, {"measurement": "AUC", "setting": "[25]", "result": 557.77, "unit": "µg·h/g"}, {"measurement": "AUC", "setting": "[26]", "result": 326.92, "unit": "ugequiv.hr/g"}]}
